We go through one compound from ChEMBL document CHEMBL1671867, “Novel polymyxin derivatives carrying only three positive charges are effective antibacterial agents” (Antimicrob Agents Chemother, 2008).

Assay [1] relates to Escherichia coli. Put plainly: Antibacterial activity against Escherichia coli ATCC 25992 in presence of NAB7061. The assay is classed as functional.
The subject of assay [2] is Escherichia coli. The assay is described as follows: Antibacterial activity against 5 x 10^5 CFU/ml Escherichia coli ATCC 25992 in presence of 16 ug/ml NAB7061 by Checkerboard method. The assay is classed as functional.
Assay [3] has as its system Escherichia coli. The assay is described as follows: Antibacterial activity against 5 x 10^5 CFU/ml Escherichia coli ATCC 25992 in presence of 8 ug/ml NAB7061 by Checkerboard method. In kind it is functional.
The test system of assay [4] is Escherichia coli. The assay is described as follows: microbe, parasite or virus in culture. The following applies: ATCC 25992.
Assay [5] concerns Acinetobacter baumannii. The assay is described as follows: Antibacterial activity against Acinetobacter baumannii ATCC 19606 by Etest method in presence of 1 ug/ml NAB739. The assay is classed as functional.
The subject of assay [6] is Escherichia coli. The assay is described as follows: Antibacterial activity against Escherichia coli ATCC […] by Etest method in presence of 4 ug/ml NAB7064. The assay is classed as functional.
For assay [7], the system named is Escherichia coli. The assay is described as follows: microbe, parasite or virus in culture. Conditions: ATCC 25992. This is another data set of the same source.
Assay [8] deals with Acinetobacter baumannii. The assay is described as follows: Antibacterial activity against Acinetobacter baumannii ATCC 19606 by Etest method in presence of 4 ug/ml NAB7070. The assay is classed as functional.
Assay [9] concerns Acinetobacter baumannii. Put plainly: Antibacterial activity against Acinetobacter baumannii F264 by Etest method in presence of 0.5 ug/ml NAB739. In kind it is functional.
The subject of assay [10] is Enterobacter cloacae. Put plainly: Antibacterial activity against Enterobacter cloacae ATCC 23355 […] by Etest method in presence of 4 ug/ml NAB7064. The assay is classed as functional.
The subject of assay [11] is Klebsiella pneumoniae. The assay is described as follows: Antibacterial activity against Klebsiella pneumoniae ATCC 13883 by Etest method in presence of 4 ug/ml NAB7061. In kind it is functional. A digest of the protocol: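 MICs of the antibiotic taken from E-strips on Mueller-Hinton agar, run both with and without peptide. […] Inoculum was prepared per the strip manufacturer, matching CLSI M2-A9.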

For assay [12], the system named is Enterobacter cloacae. The assay is described as follows: Antibacterial activity against Enterobacter cloacae by Etest method in presence of 4 ug/ml NAB7068. In kind it is functional.
Another assay has as its system Citrobacter freundii. Put plainly: Antibacterial activity against Citrobacter freundii ATCC 8090 by Etest method in presence of 4 ug/ml NAB7069. In kind it is functional.
In assay [13] the test system is Escherichia coli. The assay is described as follows: Antibacterial activity against 5 x 10^5 CFU/ml Escherichia coli ATCC […] by Etest method in presence of […] NAB739. In kind it is functional.
For assay [14], the system named is Klebsiella pneumoniae. Put plainly: Antibacterial activity against Klebsiella pneumoniae by Etest method in presence of 4 ug/ml NAB7064. In kind it is functional.
The next assay deals with Klebsiella oxytoca. The assay is described as follows: Antibacterial activity against Klebsiella oxytoca ATCC 13182 by Etest method in presence of 4 ug/ml NAB7065. The assay is classed as functional.
Assay [15] deals with Enterobacter cloacae. Put plainly: Antibacterial activity against Enterobacter cloacae ATCC 23355 […] by Etest method in presence of NAB7061. In kind it is functional.

In brackets after ≈: the same amount, converted by molar mass.

Take `CO[C@H]1/C=C/O[C@@]2(C)Oc3c(C)c(O)c4c(O)c(c(/C=N/N5CCN(C)CC5)c(O)c4c3C2=O)NC(=O)/C(C)=C\C=C\[C@H](C)[C@H](O)[C@@H](C)[C@@H](O)[C@@H](C)[C@H](OC(C)=O)[C@@H]1C` [RIFAMPIN]: in the assay on Escherichia coli [1], the “fractional inhibitory concentration index (FICI)” value is given as “<=0.128”. Further, the MIC came to 0.031 µg/mL with Escherichia coli [2]; 0.031 µg/mL with Escherichia coli [3]; 8 µg/mL (≈ 9.72 µM) against Escherichia coli [4]; 0.006 µg/mL with Acinetobacter baumannii [5]; 0.016 µg/mL with Escherichia coli [6]; 8 µg/mL (≈ 9.72 µM) in the assay with Escherichia coli [7]. For the same compound, the MIC in the assay on Acinetobacter baumannii [8] amounted to 0.094 µg/mL; in the assay on Acinetobacter baumannii [9] it was 0.094 µg/mL; with Enterobacter cloacae [10], 0.008 µg/mL; in the assay on Klebsiella pneumoniae [11], 0.064 µg/mL; in the assay on Enterobacter cloacae [12], 0.016 µg/mL; in the assay on Citrobacter freundii, 0.023 µg/mL. Besides, the MIC in the assay with Escherichia coli [13] was 12 µg/mL; in the assay with Klebsiella pneumoniae [14], 0.19 µg/mL; with Klebsiella oxytoca, 0.032 µg/mL; in the assay on Enterobacter cloacae [15], 0.26 µg/mL.
